The text below walks through data of ChEMBL document CHEMBL1629702, “Berberine-INF55 (5-nitro-2-phenylindole) hybrid antimicrobials: effects of varying the relative orientation of the berberine and INF55 components” (Antimicrob Agents Chemother, 2010).

In data set [1] the target is T1, Quinolone resistance protein NorA (Staphylococcus aureus) (UniProt P0A0J7).
T1 sequence (whole entry): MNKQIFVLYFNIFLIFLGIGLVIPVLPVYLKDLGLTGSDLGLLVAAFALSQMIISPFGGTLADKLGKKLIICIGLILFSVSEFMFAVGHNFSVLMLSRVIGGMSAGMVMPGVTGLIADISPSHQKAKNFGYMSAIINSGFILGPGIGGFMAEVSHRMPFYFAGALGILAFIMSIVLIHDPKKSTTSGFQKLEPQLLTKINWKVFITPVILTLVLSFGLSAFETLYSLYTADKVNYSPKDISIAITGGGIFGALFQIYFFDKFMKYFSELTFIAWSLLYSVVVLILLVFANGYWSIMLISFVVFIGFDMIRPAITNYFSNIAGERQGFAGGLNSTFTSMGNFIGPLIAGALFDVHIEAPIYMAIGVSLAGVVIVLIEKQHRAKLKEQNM
The data set can be described thus: Inhibition of NorA in Staphylococcus aureus K2378 overexpressing NorA assessed as decrease in Berberine MIC.

In data set [2] the target is T1, Quinolone resistance protein NorA (Staphylococcus aureus). Nature of the data set: Inhibition of NorA in Staphylococcus aureus 8325-4 assessed as accumulation of compound at 3 uM by fluorescence assay. The method in brief:
(§1)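 S. aureus was grown at 37°C to OD600 1.5, washed, then energised for 1 h at 37°C in PBS with 10 mM dextrose. Cells were diluted to OD ~0.3 in PBS, and compounds (berberine ± INF55, or hybrids) were added at 3 μM each. DNA-binding fluorescence increase was followed at ex 355/em 517 nm, in arbitrary units, with background subtracted. At least three independent experiments.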

Data set [3] shares this target. Nature of the data set: Inhibition of NorA in Staphylococcus aureus 8325-4 assessed as decrease in Berberine MIC.
Data set [4] deals with Staphylococcus aureus. Nature of the data set: Antibacterial activity against NorA-deficient Staphylococcus aureus K1758 after 18 hrs by two fold serial dilution method in presence of INF55. The class given is functional, organism-based.
Data set [5] deals with Staphylococcus aureus. Nature of the data set: Antibacterial activity against Staphylococcus aureus K2378 overexpressing NorA after 18 hrs by two fold serial dilution method. The class given is functional. To be noted: K2378, 18 h. Summed up: (§2)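 Broth inoculated at 10⁵ cells/ml and serial 2-fold compound dilutions, run in triplicate. Incubated 18 h at 37°C, with growth read as absorbance at 600 nm. MIC is the lowest concentration giving complete growth inhibition.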

The target of data set [6] is T1, Quinolone resistance protein NorA (Staphylococcus aureus). The data set can be described thus: Inhibition of NorA in Staphylococcus aureus 8325-4 assessed as assessed as accumulation of compound at 3 uM by fluorescence assay. The method in brief: as §1
In data set [7] the test system is Staphylococcus aureus. Nature of the data set: Cellular uptake in NorA-deficient Staphylococcus aureus K1758 assessed as accumulation of compound at 3 uM by fluorescence assay. Type of data set: ADME, organism-based. To be noted: in vivo. Summed up: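 K1758 (ΔnorA) cells grown at 37°C to OD600 1.5, washed twice in PBS, then energized 1 h at 37°C with aeration in PBS plus 10 mM dextrose at OD ~0.8. Cells washed again and diluted to OD ~0.3 in PBS. Compound added at 3 μM. DNA-binding fluorescence read at ex 355/em 517 nm, cell-free background subtracted, arbitrary units; ≥3 independent experiments.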

In data set [8] the target is T1, Quinolone resistance protein NorA (Staphylococcus aureus). Nature of the data set: Inhibition of NorA in Staphylococcus aureus K2378 overexpressing NorA assessed as accumulation of compound at 3 uM by fluorescence assay. Summed up:
as §1

Data set [9] relates to Staphylococcus aureus. Nature of the data set: Antibacterial activity against wild-type Staphylococcus aureus 8325-4 after 18 hrs by two fold serial dilution method. The class given is functional. The following applies: 8325-4, 18 h. Summed up: as §2
Data set [10] addresses T1, Quinolone resistance protein NorA (Staphylococcus aureus). The data set can be described thus: Inhibition of NorA in Staphylococcus aureus K2378 overexpressing NorA assessed as accumulation of Berberine at 3 uM by fluorescence assay in presence of INF55. The method in brief: as §1
For data set [11] the target is unchanged. Nature of the data set: Inhibition of NorA in Staphylococcus aureus 8325-4 assessed as accumulation of Berberine at 3 uM by fluorescence assay in presence of INF55. Summed up:
as §1

The subject of data set [12] is Staphylococcus aureus. Nature of the data set: Antibacterial activity against NorA-deficient Staphylococcus aureus K1758 after 18 hrs by two fold serial dilution method. The class given is functional. To be noted: K1758, 18 h. The method in brief:
as §2

Data set [13] deals with T1, Quinolone resistance protein NorA (Staphylococcus aureus). Nature of the data set: Inhibition of NorA in Staphylococcus aureus K2378 overexpressing NorA assessed as ethidium bromide uptake at 3 uM by fluorescence assay. The method in brief: (§3)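 S. aureus was grown at 37°C to OD600 1.5, washed in PBS, then energised for 1 h at 37°C in PBS with 10 mM dextrose (OD ~0.8). Cells were washed and diluted to OD ~0.3 in PBS. Hybrid or INF55 was added before ethidium bromide, all at 3 μM. Fluorescence was read at ex 530/em 600 nm, with cell-free compound background subtracted. At least triplicate.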

Data set [14] has the same target. Nature of the data set: Inhibition of NorA in Staphylococcus aureus 8325-4 assessed as increase in ethidium bromide uptake at 3 uM by fluorescence assay in presence of INF55. The method in brief:
as §3

For data set [15] the target is unchanged. The data set can be described thus: Inhibition of NorA in Staphylococcus aureus K2378 overexpressing NorA assessed as increase in ethidium bromide uptake at 3 uM by fluorescence assay in presence of INF55. The method in brief:
as §3

The subject of data set [16] is Staphylococcus aureus. Nature of the data set: Increase in ethidium bromide uptake in NorA-deficient Staphylococcus aureus K1758 at 3 uM by fluorescence assay. Type of data set: functional, organism-based. Summed up:
as §3

The target of data set [17] is T1, Quinolone resistance protein NorA (Staphylococcus aureus). Nature of the data set: Inhibition of NorA in Staphylococcus aureus K2378 overexpressing NorA assessed as ethidium bromide uptake at 3 uM by fluorescence assay in presence of INF55. Summed up:
as §3

The subject of data set [18] is Enterococcus faecalis. Nature of the data set: Antibacterial activity against Enterococcus faecalis infected in Caenorhabditis elegans assessed as organism survival at 20 uM. The class given is functional, organism-based. Summed up: (§4)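 Gravid glp-4(bn2) sek-1(km4) adults were bleached for eggs, hatched at 15°C for 2 days, then grown on E. coli HB101 at 25°C for 52 h. Sterile adults were infected on E. faecalis MMH594 lawns (kanamycin 80 μg/ml) for 15 h at 15°C. Worms were sorted 15 per well into 20% BHI, 60% M9, kanamycin, nystatin and 1% DMSO, then kept 5 days at 26.3°C. Survival was scored from bright-field images, with median survival (LT50) as the read-out.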

In data set [19] the test system is Staphylococcus aureus. The data set can be described thus: Increase in ethidium bromide uptake in NorA-deficient Staphylococcus aureus K1758 at 3 uM by fluorescence assay in presence of INF55. The class given is functional, organism-based. The method in brief:
as §3

For data set [20], the target named is T1, Quinolone resistance protein NorA (Staphylococcus aureus). The data set can be described thus: Inhibition of NorA in Staphylococcus aureus 8325-4 assessed as ethidium bromide uptake at 3 uM by fluorescence assay. Summed up:
as §3

The test system of data set [21] is Enterococcus faecalis. Nature of the data set: Antibacterial activity against Enterococcus faecalis infected in Caenorhabditis elegans assessed as organism survival at 8.6 uM. The class given is functional, organism-based. Summed up: as §4

Active and inactive are the calls of the source. The calls are words filed in the database; no cut-off is given here.

As to `COc1ccc2cc3[n+](cc2c1OC)CCc1cc2c(cc1-3)OCO2.[Cl-]` [BERBERINE CHLORIDE], the outcome in [1], in data set [3] and in [4] was Active. Moreover, the inhibition result in [2] and in data set [8] was “inactive” throughout. The MIC – broadly, the least concentration at which growth counts as inhibited – was above 650 µM in data set [5], 325 µM in data set [9] and 40 µM in data set [12]. The inhibition entry in data set [6], in data set [10] and in data set [11] was “Active” throughout. In addition, the Drug uptake result in [7] is given as “Active”.
On to `COc1ccc2c(Cc3cccc(-c4cc5cc([N+](=O)[O-])ccc5[nH]4)c3)c3[n+](cc2c1OC)CCc1cc2c(cc1-3)OCO2`, for which the inhibition result in data set [13], in [14], in [15] and in [20] was “Active” in each case. Also, the MIC in [5], in data set [9] and in [12] was 20.1 µM in each case. Further, the outcome in [16], in [18] and in data set [19] was Active. Besides, the inhibition entry in data set [17] is “inactive”.
`CN[C@H](CC(C)C)C(=O)N[C@H]1C(=O)N[C@@H](CC(N)=O)C(=O)N[C@H]2C(=O)N[C@H]3C(=O)N[C@H](C(=O)N[C@H](C(=O)O)c4cc(O)cc(O)c4-c4cc3ccc4O)[C@H](O)c3ccc(c(Cl)c3)Oc3cc2cc(c3O[C@@H]2O[C@H](CO)[C@@H](O)[C@H](O)[C@H]2O[C@H]2C[C@](C)(N)[C@H](O)[C@H](C)O2)Oc2ccc(cc2Cl)[C@H]1O`: the outcome in [21] was Active.
For the molecule `COc1ccc2c(Cc3ccccc3-c3cc4cc([N+](=O)[O-])ccc4[nH]3)c3[n+](cc2c1OC)CCc1cc2c(cc1-3)OCO2`, the MIC was 18.8 µM in data set [5], 9.4 µM in data set [9] and 9.4 µM in data set [12].
As to `COc1ccc2c(Cc3ccc(-c4cc5cc([N+](=O)[O-])ccc5[nH]4)cc3)c3[n+](cc2c1OC)CCc1cc2c(cc1-3)OCO2`, the inhibition entry in [13], in data set [14], in data set [15] and in [20] was “Active” in each case. The figures for the MIC in [5], in [9] and in data set [12] were 40.2 µM, 40.2 µM and 20.1 µM, respectively. The result in data set [16], in [18] and in data set [19] was Active. The inhibition entry in [17] was “inactive”.
